Here are results for 13 sequences from article PMC4394037 (Journal of molecular biology, 2014).

The experiment has as its target Bcl-xL (Homo sapiens, UniProt Q07817). Format: binding. Particulars: global SORTCERY ranks re-indexed from 1 to 19 for the 19 chosen sequences. The essentials:
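Incubated with Myc-tagged Bcl-xL in 50 mM Tris, 100 mM NaCl, pH 8.0, 1 mg/ml BSA for 2 h at room temperature. Stained with anti-HA/anti-Myc, then APC/PE secondaries, at 4 °C. Sorted into 12 gates and deep-sequenced (Phred >0.95). Global ranking optimised by Monte Carlo, with bootstrap uncertainty.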

Sequence of Bcl-xL (Q07817 whole entry): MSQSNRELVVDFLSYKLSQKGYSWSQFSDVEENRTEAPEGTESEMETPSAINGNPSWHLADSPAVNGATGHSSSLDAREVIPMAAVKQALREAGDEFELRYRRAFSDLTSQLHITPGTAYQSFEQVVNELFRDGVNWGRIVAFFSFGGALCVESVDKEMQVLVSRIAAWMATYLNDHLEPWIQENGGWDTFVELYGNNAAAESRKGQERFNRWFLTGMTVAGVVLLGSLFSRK

AAQELRRYGDEY registered a reindexed ranking of 8.
Consider AGAQLHRFADDY, for which the reindexed ranking was 12.
FGAQLGRVASDF yielded a reindexed ranking of 14.
For the sequence FGAQLNRIAEDF, the reindexed ranking turned out to be 6.
In turn, IGAQFGRFADDF came in with a reindexed ranking of 5.
As for IGAQLRRMADDV, the reindexed ranking was 7.
With VAQELRRIGDEV the figure was 9.
With VAQELRRYGDEY the figure was 4; with VGAQFHRFANDF, 17; with VGAQLRRIADDV, 1.
The sequence YAQEIGRNGDEF showed a reindexed ranking of 16.
With YAQELQRYGDET, the reindexed ranking was found to be 13.
With YGAQLDRYAQDF the figure was 10.
